Where a chain is given by its changes, count along the chain named. Each block holds one compound with its values, some of them ahead of it.
Legend:
[1] = system: demethylated form of PP2A; test: PP2A methylation state in untransfected HEK 293T cells; format: cell-based, human; settings: 1 hour, basal PME-1
Procedure, shortened: (§1)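 Compound or DMSO added to the medium of HEK 293T cells at 37 °C. Total sonicated cell extract diluted to 2 mg/mL in PBS, run on reducing 10% SDS-PAGE, and immunoblotted with demethylated-specific (4b7), methylated-specific (2A10) and total PP2A antibodies plus α-tubulin. Bands quantified by fluorescence imaging. Mean ± SEM, n = 3; compared with DMSO-treated cells.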

[2] = molecular target: T1, PME-1 (Homo sapiens, UniProt Q9Y570); settings: read-out: PME-1 IC50; cited from earlier work
T1 sequence (Q9Y570 2-386 limits assumed): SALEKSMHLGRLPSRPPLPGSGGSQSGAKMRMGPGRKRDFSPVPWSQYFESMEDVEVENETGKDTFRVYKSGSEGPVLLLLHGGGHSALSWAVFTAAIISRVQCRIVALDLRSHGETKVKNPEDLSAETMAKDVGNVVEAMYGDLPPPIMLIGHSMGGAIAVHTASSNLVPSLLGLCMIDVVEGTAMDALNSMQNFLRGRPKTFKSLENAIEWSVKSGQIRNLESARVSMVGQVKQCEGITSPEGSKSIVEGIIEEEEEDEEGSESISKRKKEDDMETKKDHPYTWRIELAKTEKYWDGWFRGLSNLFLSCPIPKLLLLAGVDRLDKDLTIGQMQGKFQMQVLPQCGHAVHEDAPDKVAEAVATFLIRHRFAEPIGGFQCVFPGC

[3] = system: other SHs in human cell lysates; test: Gel-based competitive ABPP, other SHs in human cell proteomes/lysates; format: biochemical; settings: human cell proteomes
[4] = molecular target: T2, PME-1 (Mus musculus, UniProt Q8BVQ5); test: Gel-based competitive ABPP with FP-Rh, PME-1 in mouse brain soluble proteome; format: biochemical
T2 sequence (Q8BVQ5 1-386): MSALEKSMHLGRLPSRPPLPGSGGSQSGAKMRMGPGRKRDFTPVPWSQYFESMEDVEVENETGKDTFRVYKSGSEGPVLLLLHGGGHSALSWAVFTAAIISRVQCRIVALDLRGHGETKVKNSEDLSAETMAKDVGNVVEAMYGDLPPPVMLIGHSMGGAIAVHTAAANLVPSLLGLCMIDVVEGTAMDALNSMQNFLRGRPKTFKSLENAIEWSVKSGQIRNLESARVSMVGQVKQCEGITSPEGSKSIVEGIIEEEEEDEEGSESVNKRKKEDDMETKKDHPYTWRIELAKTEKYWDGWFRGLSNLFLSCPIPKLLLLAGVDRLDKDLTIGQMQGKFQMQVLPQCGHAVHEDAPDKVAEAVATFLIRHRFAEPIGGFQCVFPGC
Procedure, shortened: (§2)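 Soluble proteomes diluted to 1 mg/mL in PBS (pH 7.5) and preincubated with compound or DMSO for 30 min at 25 °C. FP-rhodamine then added (2 μM final) for 45 min. Reactions quenched with reducing SDS loading buffer, separated by 10% SDS-PAGE, and serine hydrolase activity read by in-gel fluorescence scanning.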

[5] = system: other SHs; format: biochemical, mouse; settings: Off-targets are defined as SHs with >50% inhibition at 50 μM; Table 1 series
Procedure, shortened: as §2

[6] = molecular target: T1, PME-1; test: PME-1 IC50 by gel-based competitive ABPP in soluble proteomes; format: biochemical; settings: Table 2 series
[7] = system: PP2A methylation state; test: PP2A methylation state in HEK 293T cells stably overexpressing PME-1; format: cell-based, human; settings: 20 μM, 1 h
Procedure, shortened: as §1

[8] = molecular target: T3, Purified wild-type PME-1 (Homo sapiens, UniProt Q9Y570); test: Reversibility of PME-1 inhibition; format: biochemical; settings: PME-1 500 nM, compound 50 μM
T3 sequence (Q9Y570 1-386): T2 sequence (Q8BVQ5 1-386) with T42S, G114S, S123P, V150I, A167S, A168S, V268I, N269S

[9] = system: other SHs; test: In situ gel-based competitive ABPP, other SHs in HEK 293T cells; format: cell-based, human; settings: up to 100 μM compound, 1 h
Procedure, shortened: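 HEK 293T cells treated in culture with a concentration range of compound or DMSO for 1 h at 37 °C, then harvested and sonicated in PBS (pH 7.5). Soluble fraction (64,000g supernatant) diluted to 1 mg/mL and labelled with FP-rhodamine (2 μM, 45 min, 25 °C). Resolved by 10% SDS-PAGE and read by in-gel fluorescence scanning.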

[10] = molecular target: T4, PME-1 (Homo sapiens, UniProt Q9Y570); test: In situ competitive SILAC-ABPP; format: cell-based; settings: HEK 293T cells, 20 μM, 1 h
T4 sequence (Q9Y570 1-386): T2 sequence (Q8BVQ5 1-386) with T42S, G114S, S123P, V150I, A167S, A168S, V268I, N269S

[11] = system: 35 other SHs detected in HEK 293T cells; test: In situ competitive SILAC-ABPP; format: cell-based, human; settings: 20 μM, 1 h
Procedure, shortened: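 HEK 293T cells SILAC-labelled with light or heavy Lys/Arg. Light cells given compound and heavy cells DMSO, 1 h at 37 °C. Soluble and membrane proteomes (0.5 mg each) mixed 1:1 and labelled with FP-biotin (5 μM, 1 h, 25 °C). Streptavidin enrichment, on-bead trypsin digestion, then MudPIT LC-MS/MS. Light/heavy ratios taken for SHs with ≥2 quantifiable peptides, normalised to a DMSO/DMSO control.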

[12] = system: CA-Rh or SE-Rh-labeled proteins; test: CA-Rh / SE-Rh probe labeling of soluble proteomes from treated HEK 293T cells; format: cell-based, human; settings: 100 μM, relative to DMSO-treated samples
Procedure, shortened: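 Compound or DMSO added to the culture medium of HEK 293T cells at 37 °C. Cells washed, scraped, pelleted, and sonicated in ice-cold PBS (pH 7.5). Soluble fraction isolated at 64,000g for 45 min at 4 °C and diluted to 1 mg/mL. Labelled with CA-rhodamine or SE-rhodamine (5 μM, 1 h, 25 °C), resolved by reducing 10% SDS-PAGE, and scanned for in-gel fluorescence.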

PME-1 activity (in words) [4]: inactive
Compound: CS(=O)(=O)/C(C#N)=C/c1ccc[nH]1 [Cmpd 7, (E)-2-(methylsulfonyl)-3-(1H-pyrrol-2-yl)acrylonitrile]

PME-1 activity (in words) [4]: inactive
Compound: CS(=O)(=O)/C(C#N)=C/c1ccccc1 [Cmpd 8, (E)-2-(methylsulfonyl)-3-phenylacrylonitrile]

PME-1 activity (in words) [4]: inactive
Compound: CS(=O)(=O)/C(C#N)=C/c1ccc([N+](=O)[O-])cc1 [Cmpd 9, (E)-2-(methylsulfonyl)-3-(4-nitrophenyl)acrylonitrile]

PME-1 activity (in words) [4]: two-fold less potent
Compound: N#CC(C#N)=Cc1cccn1S(=O)(=O)c1ccccc1 [Cmpd 17, 2-((1-(phenylsulfonyl)-1H-pyrrol-2-yl)methylene)malononitrile]
Off-targets [5]: increased activity against a 40 kDa SH

More lines, now with the values behind:

Compound: COC(=O)N1C(=O)[C@](c2ccccc2)(C2CCCC2)N1C(=O)OC (stereo in doubt) [Cmpd 1, reference compound]
Effect on the demethylated form of PP2A ([1]; 500 nM): decreased the demethylated form of PP2A
IC50 [2]: ~10 nM

Compound: CS(=O)(=O)/C(C#N)=C/c1cccn1S(=O)(=O)c1ccccc1 [Cmpd 2]
Cross-reactivity with additional SHs [3]: acyl-peptide hydrolase (APEH) and an unidentified 30 kDa SH

Compound: CS(=O)(=O)C(C#N)Cc1cccn1S(=O)(=O)c1ccccc1 (centres unmarked) [Cmpd 3, 2-(methylsulfonyl)-3-(1-(phenylsulfonyl)-1H-pyrrol-2-yl)propanenitrile]
PME-1 activity (in words) [4]: inactive

Compound: CS(=O)(=O)/C(=C/c1cccn1S(=O)(=O)c1ccccc1)CN [Cmpd 4, (E)-2-(methylsulfonyl)-3-(1-(phenylsulfonyl)-1H-pyrrol-2-yl)prop-2-en-1-amine]
PME-1 activity (in words) [4]: inactive

Compound: CS(=O)(=O)C(=Cc1cccn1S(=O)(=O)c1ccccc1)S(C)(=O)=O [Cmpd 16, 2-(2,2-bis(methylsulfonyl)vinyl)-1-(phenylsulfonyl)-1H-pyrrole]
PME-1 activity (in words) [4]: did not inhibit PME-1

Compound: CS(=O)(=O)/C(C#N)=C/c1cccn1S(=O)(=O)c1c(F)c(F)c(F)c(F)c1F [Cmpd 22, (E)-2-(methylsulfonyl)-3-(1-((perfluorophenyl)sulfonyl)-1H-pyrrol-2-yl)acrylonitrile]
PME-1 activity (in words) [6]: no activity

Compound: N#C/C(=C\c1cccn1S(=O)(=O)c1cccc(C#N)c1)S(=O)(=O)c1ccc(F)cc1 [Cmpd 27, (E)-3-(2-(2-cyano-2-(4-fluorophenylsulfonyl)vinyl)-1H-pyrrol-1-ylsulfonyl)benzonitrile]
Effect on the methylated form of PP2A [7]: significantly increased

Compound: N#C/C(=C\c1cccn1S(=O)(=O)c1cccc([N+](=O)[O-])c1)S(=O)(=O)c1ccc(F)cc1 [Cmpd 28, (E)-2-(4-fluorophenylsulfonyl)-3-(1-(3-nitrophenylsulfonyl)-1H-pyrrol-2-yl)acrylonitrile]
Recovery of enzyme activity after gel filtration [8]: not observed
Cross-reactivity with other SHs in situ [9]: without any observed cross-reactivity
in situ inhibition of PME-1 (SILAC-ABPP) [10]: complete in situ inhibition
Activity against other SHs (SILAC-ABPP) [11]: no activity
Change of intensity of CA-Rh or SE-Rh-labeled proteins [12]: did not alter the intensity
Effect on the methylated form of PP2A [7]: significantly increased
Effect on the demethylated form of PP2A ([1]; 20 μM): decreased the demethylated form of PP2A

From PMC3144155 (Journal of medicinal chemistry, 2011)
